Results on 1 compound are retold here after ChEMBL document CHEMBL1932969, “Acyl derivatives of boswellic acids as inhibitors of NF-κB and STATs” (Bioorg Med Chem Lett, 2012).

Activity calls are given as the source filed them. The rule behind the calls is not given here.

Assay [1] concerns HL-60. In words: Induction of autophagy in p53-deficient human HL60 cells at 50 uM after 6 hrs by acridine orange staining. In kind it is functional, cell-based. The procedure, abridged: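 Autophagy scored by flow cytometry of HL-60 cells stained with acridine orange after 6 h exposure.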
The test system of assay [2] is HL-60. In words: Induction of apoptosis in p53-deficient human HL60 cells assessed as DNA fragmentation at 50 uM after 6 hrs by agarose gel electrophoresis. In kind it is functional, cell-based. In short, it runs like this:
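2 × 10⁶ HL-60 cells treated with derivatives at 50 µM for 6 h, then scored for an apoptotic DNA ladder of 180–200 bp fragments or multiples. The positive control is 4 µM camptothecin for 6 h.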

Assay [3] has as its system PC-3. In words: Anticancer activity against human PC3 cells assessed as growth inhibition at 50 uM after 48 hrs by SRB assay. In kind it is functional. Conditions: PC-3, 48 h, read-out: GI. In short, it runs like this:
(§1)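 Cells exposed to test compounds at 50 µM for 48 h. Read-out is percent growth inhibition, with SEM given. 5-Fluorouracil and adriamycin serve as reference agents.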
(Sulforhodamine B stains cellular protein and so reports cell mass.)

The target of assay [4] is T1, Signal transducer and activator of transcription 6 (Homo sapiens) (UniProt P42226).
T1 sequence (whole entry): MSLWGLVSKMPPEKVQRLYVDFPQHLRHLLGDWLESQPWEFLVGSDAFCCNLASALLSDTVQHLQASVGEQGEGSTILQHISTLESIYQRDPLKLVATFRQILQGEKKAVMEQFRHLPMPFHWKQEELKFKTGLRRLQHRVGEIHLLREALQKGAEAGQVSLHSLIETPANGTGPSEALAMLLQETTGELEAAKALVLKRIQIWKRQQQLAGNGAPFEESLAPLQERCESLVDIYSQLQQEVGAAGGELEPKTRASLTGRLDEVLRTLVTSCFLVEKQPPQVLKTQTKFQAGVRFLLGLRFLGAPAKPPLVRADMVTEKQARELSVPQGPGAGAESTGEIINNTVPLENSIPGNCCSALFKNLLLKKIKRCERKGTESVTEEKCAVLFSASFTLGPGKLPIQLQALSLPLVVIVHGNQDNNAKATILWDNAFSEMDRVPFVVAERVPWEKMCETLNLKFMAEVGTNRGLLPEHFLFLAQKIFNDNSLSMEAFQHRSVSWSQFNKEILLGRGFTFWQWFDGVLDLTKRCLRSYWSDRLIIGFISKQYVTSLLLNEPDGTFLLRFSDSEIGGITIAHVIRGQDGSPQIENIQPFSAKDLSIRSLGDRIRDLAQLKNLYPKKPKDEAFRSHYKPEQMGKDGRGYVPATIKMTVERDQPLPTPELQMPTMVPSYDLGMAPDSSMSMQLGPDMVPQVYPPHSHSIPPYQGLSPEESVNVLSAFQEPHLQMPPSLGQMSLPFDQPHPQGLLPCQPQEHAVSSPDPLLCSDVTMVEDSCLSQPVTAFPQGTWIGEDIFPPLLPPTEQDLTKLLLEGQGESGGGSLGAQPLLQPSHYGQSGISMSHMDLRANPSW
As to the kind of experiment: Inhibition of STAT6 Tyr641 phosphorylation in p53-deficient human HL60 cells at 20 to 50 uM after 6 hrs by Western blot analysis. In kind it is cell-based. Conditions: HL-60.

The subject of assay [5] is COLO 205. As to the kind of experiment: Anticancer activity against human COLO205 cells assessed as growth inhibition at 50 uM after 48 hrs by SRB assay. In kind it is functional. Particulars: COLO 205, 48 h, read-out: GI. In short, it runs like this:
as §1

The test system of assay [6] is HL-60. As to the kind of experiment: Induction of necrosis in p53-deficient human HL60 cells at 50 uM after 6 hrs by FITC-conjugated annexinV/PI-based flow cytometric analysis. In kind it is functional, cell-based. The procedure, abridged: (§2)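 HL-60 cells incubated with each analog at 50 µM for 6 h, stained with annexin V-FITC/propidium iodide and analysed by flow cytometry. Lower right quadrant is apoptotic, upper right post-apoptotic, upper left necrotic. Three experiments, with representative dot plots shown.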
For orientation: A flow cytometer gives signals particle by particle.

The target of assay [7] is Transcription factor p65 (Homo sapiens) (UniProt Q04206). In words: Inhibition of NF-kappaB p65 subunit protein expression in p53-deficient human HL60 cells at 50 uM after 6 hrs by Western blot analysis. In kind it is cell-based. Particulars: HL-60. The procedure, abridged: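 HL-60 cells treated with or without compound (20 and 50 µM) for 6 h. Total cell lysates (70 µg protein) are run on 10% SDS–PAGE and immunoblotted for NF-κB p50 and p65.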
Sequence of Transcription factor p65 (Homo sapiens) (Q04206 whole entry): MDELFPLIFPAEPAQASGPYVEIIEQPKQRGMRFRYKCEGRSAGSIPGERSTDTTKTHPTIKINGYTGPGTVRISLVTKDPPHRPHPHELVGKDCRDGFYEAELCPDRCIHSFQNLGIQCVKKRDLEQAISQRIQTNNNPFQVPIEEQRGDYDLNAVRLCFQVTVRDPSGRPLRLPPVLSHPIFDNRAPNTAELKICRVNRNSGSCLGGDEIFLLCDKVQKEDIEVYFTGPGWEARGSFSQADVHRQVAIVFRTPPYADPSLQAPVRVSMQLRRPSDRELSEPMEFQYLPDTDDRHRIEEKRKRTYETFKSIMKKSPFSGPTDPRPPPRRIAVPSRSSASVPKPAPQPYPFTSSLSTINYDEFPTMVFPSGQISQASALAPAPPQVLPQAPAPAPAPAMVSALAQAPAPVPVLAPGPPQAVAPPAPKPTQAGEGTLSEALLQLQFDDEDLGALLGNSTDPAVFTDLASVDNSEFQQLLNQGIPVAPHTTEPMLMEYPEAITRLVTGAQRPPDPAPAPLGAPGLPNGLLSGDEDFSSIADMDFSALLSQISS
(Immunoblotting shows a protein as a band on a membrane.)

The target in assay [8] is T1, Signal transducer and activator of transcription 6 (Homo sapiens). As to the kind of experiment: Inhibition of STAT6 protein expression in p53-deficient human HL60 cells at 20 to 50 uM after 6 hrs by Western blot analysis. In kind it is cell-based. Particulars: HL-60.
The subject of assay [9] is HL-60. In words: Induction of apoptosis in p53-deficient human HL60 cells at 50 uM after 6 hrs by FITC-conjugated annexinV/PI-based flow cytometric analysis. In kind it is functional. In short, it runs like this: as §2

What is called inhibition is the share of the control response that was lost under treatment.

With `CCCC(=O)O[C@@H]1CC[C@@]2(C)[C@@H](CC[C@]3(C)[C@@H]2C(=O)C=C2[C@@H]4[C@@H](C)[C@H](C)CC[C@]4(C)CC[C@]23C)[C@@]1(C)C(=O)O`, the outcome in assay [1] and in assay [6] was inactive. For the same compound, in [2], the result was Active. Also, the inhibition of growth at 50 µM turned out to be 96% in assay [3] and 94% in [5]. Further, the inhibition entry in assay [4] and in assay [8] was “Active” each time. This compound came in with an inhibition in assay [7] of 90%. Further, the Activity in [9] turned out to be 80%.
